According to PubChem BioAssay:
Active and inactive are the calls of the source.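 How the source made its calls, unless noted: active means compounds giving at least 50% inhibition in the cell-based MKP-3 phosphatase rescue imaging test; inactive means the rest.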

Tests used:
[1] = inhibitors of TNFa-induced NFkB p65 translocation, primary screen, imaging, HUVEC, MLSMR starter and 10KST1 sets (AID 438;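 active means inhibition above 20% together with a positive visual image hit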;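 further: compound added about 3h40 before a 20 min TNFalpha stimulation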;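 on inhibition: signal is the nuclear over cytoplasmic p65 intensity ratio per well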); settings: HUVEC TNFa-induced p65 nuclear translocation; cell count: measured here: nuclei count (cytotoxicity indicator), at 2.08 µM unless noted; inhibition: at 2 µM, stronger effect = higher value unless noted
[2] = inhibitors of E-selectin induction by TNFa, primary screen, imaging, HUVEC, immunofluorescence, MLSMR starter and 10KST1 sets (AID 487;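 active means visually confirmed hit in the image check and inhibition above 20%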;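 on inhibition: signal is fraction of cell area covered by stained E-selectin grains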;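 on nuclei count: 100% = median nuclei count of all wells on the same plate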); settings: HUVEC TNFalpha-induced E-selectin immunofluorescence imaging, at 2 µM; inhibition: stronger effect = higher value; nuclei count: measured here: cell number, toxicity
[3] = DUSP6 inhibitors restoring Erk phosphorylation by chemical complementation, primary imaging in DUSP6-transfected HeLa (AID 609); settings: HeLa MKP-3 transfected, phospho-Erk imaging KS statistic, at 10 µM;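 on inhibition: phospho-Erk level distribution per well compared with pooled transfected vehicle control wells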
[4] = molecular target: Dual specificity protein phosphatase 6 (Homo sapiens) (UniProt Q16828); assay: as above; settings: HeLa MKP-3 transfected, phospho-Erk imaging KS statistic, at 10 µM, stronger effect = higher value
Dual specificity protein phosphatase 6 (Homo sapiens), sequence (Q16828 whole entry, looked up): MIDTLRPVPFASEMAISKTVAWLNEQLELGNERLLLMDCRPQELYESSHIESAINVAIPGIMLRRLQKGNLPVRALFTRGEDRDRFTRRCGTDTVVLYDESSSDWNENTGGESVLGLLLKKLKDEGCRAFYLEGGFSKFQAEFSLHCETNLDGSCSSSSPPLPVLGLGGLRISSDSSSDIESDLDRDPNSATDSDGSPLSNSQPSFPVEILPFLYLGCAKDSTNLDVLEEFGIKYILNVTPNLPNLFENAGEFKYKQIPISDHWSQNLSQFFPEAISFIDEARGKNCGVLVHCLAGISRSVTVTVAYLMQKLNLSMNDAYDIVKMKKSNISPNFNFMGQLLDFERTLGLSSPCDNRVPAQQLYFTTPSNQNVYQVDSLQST

[5] = molecular target: Voltage-gated potassium channel subunit beta-2 (Rattus norvegicus) (UniProt P62483); assay: KvBeta enzyme negative modulators, primary screen, biochemical, NADPH fluorescence (AID 622;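 active means fluorescence slope higher than the sample average by over 3 SD, cut at about -0.22 in these data, passing the limit was not always enough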;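 further: slope of raw intensity against log time taken from 70 to 1610 s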); settings: recombinant KvBeta, 4-cyanobenzaldehyde reduction, at 10 µM, stronger effect = higher value
Voltage-gated potassium channel subunit beta-2 (Rattus norvegicus), sequence (P62483 whole entry, looked up): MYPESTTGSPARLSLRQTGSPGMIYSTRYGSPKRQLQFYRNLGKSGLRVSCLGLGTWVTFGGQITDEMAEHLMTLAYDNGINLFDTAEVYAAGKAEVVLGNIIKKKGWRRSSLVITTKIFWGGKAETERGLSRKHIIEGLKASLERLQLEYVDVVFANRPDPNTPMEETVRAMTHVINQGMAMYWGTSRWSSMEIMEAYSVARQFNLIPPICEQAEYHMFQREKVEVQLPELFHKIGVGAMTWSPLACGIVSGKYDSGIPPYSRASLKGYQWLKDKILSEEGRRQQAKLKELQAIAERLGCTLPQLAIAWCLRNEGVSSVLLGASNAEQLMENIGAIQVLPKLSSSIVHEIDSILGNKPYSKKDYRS

[6] = molecular target: Voltage-gated potassium channel subunit beta-2 (Rattus norvegicus) (UniProt P62483); assay: KvBeta positive modulators, primary screen, biochemical, NADPH fluorescence (AID 623;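 active means NADPH fluorescence slope more negative than the mean of all samples by about 3 SD, 99.7% confidence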;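 further: fluorescence intensity change per second fitted from 20 to 320 s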); settings: Recombinant KvBeta, NADPH fluorescence decrease slope, 10 min; at 10 µM; stronger effect = lower value
[7] = molecular target: Alpha-2C adrenergic receptor (Homo sapiens) (UniProt P18825); assay: modulators of alpha2C/GIRK thallium flux, primary screen, cell-based, HEK293 alpha2C/GIRK1/2 (AID 624;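 active means fluorescence slope after compound addition differing from the mean of all screened samples at 99.7% confidence, in either direction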;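 further: slope of fluorescence ratio to pre-addition baseline per second over 15 to 24 s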); settings: thallium flux BTC fluorescence, at 10 µM, actives lie on both sides
Alpha-2C adrenergic receptor (Homo sapiens), sequence (P18825 whole entry, looked up): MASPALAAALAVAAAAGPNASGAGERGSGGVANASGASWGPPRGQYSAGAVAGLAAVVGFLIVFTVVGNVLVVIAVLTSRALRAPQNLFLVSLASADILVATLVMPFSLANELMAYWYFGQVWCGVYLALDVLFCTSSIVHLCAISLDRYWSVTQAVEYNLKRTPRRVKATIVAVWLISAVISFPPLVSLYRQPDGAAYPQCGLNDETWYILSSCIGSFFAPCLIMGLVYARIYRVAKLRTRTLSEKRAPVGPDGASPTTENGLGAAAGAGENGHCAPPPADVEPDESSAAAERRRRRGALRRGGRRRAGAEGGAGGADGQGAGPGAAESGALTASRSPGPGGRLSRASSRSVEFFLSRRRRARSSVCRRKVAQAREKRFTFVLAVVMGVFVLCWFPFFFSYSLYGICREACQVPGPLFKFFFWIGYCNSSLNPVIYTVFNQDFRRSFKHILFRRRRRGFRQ

[8] = inhibitors of larval lipid processing in zebrafish, primary screen, whole organism, PED6 fluorescence, gall bladder and intestine (AID 686;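 active means a full or partial loss of lipid-probe fluorescence in the fish gall bladder, intestine or both, judged by eye; inactive means no fluorescence loss, or compound toxic to the fish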;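 further: larvae 5 to 7 days old with five fish per well; signal comes from phospholipase A2 cleavage of quenched PED6 carried via bile; overnight exposure to compound and PED6 before scoring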); settings: Zebrafish larvae PED6 lipid processing, fluorescence scoring
Procedure, shortened: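 Test system – live zebrafish larvae aged 5-7 days, whole organism · Buffer or medium – E3 fish medium · Reagent – quenched phospholipase substrate PED6, 100 nM final, ingested by larvae · Doses – 20 µM single dose · Incubation – overnight compound and PED6 incubation · Technique – visual fluorescence microscopy scoring of gall bladder, gut · Read-out basis – visual per-well fluorescence inhibition score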

[9] = inhibitors of Chlamydomonas gravitaxis, primary screen, whole organism, Chlamydomonas reinhardtii, WT vs cilia-less mutant, absorbance, 96-well (AID 463189;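 active means inhibition at or above 50% relative to wild type and mutant plate controls; inactive means inhibition below 50%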;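 further: 0% = wild type cc124 cells in DMSO and 100% = ciliumless bld1 mutant cells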); settings: OD600 absorbance, 2 days, at 10 µM, stronger effect = higher value
[10] = measured here: cell density z-score
[11] = measured here: nuclear c-Myc green intensity z-score
[12] = measured here: nuclear pErk red intensity z-score, stronger effect = higher value

Row | Compound | cell count [1] | inhibition [1] | inhibition [2] | nuclei count [2] | z-score [3, 10] | z-score [3, 11] | z-score [3, 12] | inhibition [4] | fluorescence slope [5] | NADPH fluorescence slope [6] | slope [7] | outcome [8] | inhibition [9]
1 | CCCCc1nc2ccccc2c(=O)n1-c1ccccc1O | 619 | -3.2% (inactive) | -6.5% (inactive) | 178% | -0.399 | 0.344 | 1.46 | -4.78% (inactive) | -0.36 (inactive) | 5.8e-06 (inactive) | 0.00524 (inactive) | inactive | 2.52% (inactive)
2 | OC(Cc1ccccc1)(c1ccccc1)C1CN2CCC1CC2 (centres undefined) | 556 | -8.4% (inactive) | -124% (inactive) | 130% | 0.0962 | 1.34 | 0.286 | 1.98% (inactive) | -0.512 (inactive) | -2.1e-05 (inactive) | 0.00546 (inactive) | inactive | 0.812% (inactive)
3 | CCCCCCn1c(O)c(C=NCCN2CCCCC2)c(=O)[nH]c1=O | 667 | -17.9% (inactive) | -47.5% (inactive) | 141% | 0.204 | -1.24 | -1.39 | 12.7% (inactive) | -0.423 (inactive) | -2.4e-06 (inactive) | 0.00602 (inactive) | inactive | 12.8% (inactive)
4 | CNCCc1nc(N)n[nH]1 | 570 | -4.9% (inactive) | -160% (inactive) | 139% | 1.42 | -0.447 | -0.807 | 27.8% (inactive) | -0.507 (inactive) | -4.4e-05 (inactive) | 0.00445 (inactive) | inactive | 24% (inactive)
5 | CCOc1ccc(Cc2c(O)[nH]c(=O)[nH]c2=O)cc1 | 618 | -8.4% (inactive) | -94.6% (inactive) | 180% | -2.58 | 1.33 | 1.61 | 3.56% (inactive) | -0.34 (inactive) | -3.4e-06 (inactive) | 0.00464 (inactive) | inactive | 18.5% (inactive)
6 | CCC(=NCCN1CCCCC1)c1c(O)n(C)c(=O)n(C)c1=O | 605 | 0.7% (inactive) | -61.5% (inactive) | 154% | 0.767 | -1.21 | 0.171 | 7.83% (inactive) | -0.517 (inactive) | -3.9e-05 (inactive) | 0.00466 (inactive) | inactive | 18% (inactive)
7 | CCOCCN1CCC(OC(C)=O)C(C)C1 (centres undefined) | 461 | -0.9% (inactive) | -83.1% (inactive) | 115% | -0.179 | -1.35 | -0.74 | -6.86% (inactive) | -0.51 (inactive) | -0.000103 (inactive) | 0.00675 (inactive) | inactive | -15.8% (inactive)
8 | COc1ccc(-n2c(SC)nc3ccccc3c2=O)cc1 | 594 | -3.7% (inactive) | -93.7% (inactive) | 134% | -0.0992 | -1.67 | -0.0859 | 4.25% (inactive) | -0.492 (inactive) | -0.000141 (inactive) | 0.00471 (inactive) | inactive | 12.5% (inactive)
9 | CCCCCCn1c(O)c(C(C)=NC)c(=O)[nH]c1=O | 556 | -6.2% (inactive) | -77.6% (inactive) | 162% | 0.993 | -1.06 | 1.3 | -0.608% (inactive) | -0.503 (inactive) | -6.1e-05 (inactive) | 0.00581 (inactive) | inactive | -6.02% (inactive)
10 | CC(C)Cc1[nH]c(=O)c(C#N)c2c1CCC2 | 490 | 8.7% (inactive) | -51.3% (inactive) | 119% | 0.582 | 0.998 | -0.369 | -1.75% (inactive) | -0.439 (inactive) | -4.3e-06 (inactive) | 0.00495 (inactive) | inactive | 20.8% (inactive)
11 | O=c1[nH]c(O)c(C=NC2CCN(Cc3ccccc3)CC2)c(=O)[nH]1 | 422 | 0.5% (inactive) | -125% (inactive) | 167% | 0.26 | -1.34 | -0.141 | 4.25% (inactive) | -0.409 (inactive) | -7.4e-05 (inactive) | 0.00643 (inactive) | inactive | -1.61% (inactive)
12 | CC1(C)CC(=O)C(C=NCCN2CCN(C(=O)Cc3ccc(F)cc3)CC2)=C(O)C1 | 580 | 5.6% (inactive) | -57.7% (inactive) | 140% | 0.866 | 1.58 | -0.927 | 17.8% (inactive) | -0.481 (inactive) | -3.6e-05 (inactive) | 0.00584 (inactive) | inactive | -8.15% (inactive)
13 | O=c1[nH]c(=O)n(-c2cccc(Cl)c2)c(O)c1C=NCCN1CCCCC1 | 506 | 1.5% (inactive) | -67.4% (inactive) | 143% | -0.817 | 1.06 | 1.7 | 15% (inactive) | -0.435 (inactive) | -5.4e-05 (inactive) | 0.00582 (inactive) | inactive | -0.905% (inactive)
14 | COc1ccc(Cn2c(O)c(C=NCCCn3ccnc3)c(=O)[nH]c2=O)cc1 | 466 | -0.7% (inactive) | 54% (inactive) | 81.9% | -1.17 | 0.328 | 0.929 | 4.25% (inactive) | -0.443 (inactive) | -1.5e-05 (inactive) | 0.00461 (inactive) | inactive | -4.22% (inactive)
15 | O=C1NCCN2CCCC12 (centres undefined) | 549 | -10.8% (inactive) | -50.9% (inactive) | 158% | -1.06 | -1.18 | 1.73 | -0.608% (inactive) | -0.497 (inactive) | -0.000122 (inactive) | 0.00514 (inactive) | inactive | 13.6% (inactive)
16 | O=c1[nH]c(=O)n(Cc2ccco2)c(O)c1C=NCCN1CCOCC1 | 680 | -12.4% (inactive) | -84.8% (inactive) | 179% | 0.97 | -1.61 | 0.194 | -8.95% (inactive) | -0.384 (inactive) | -2.1e-05 (inactive) | 0.00707 (inactive) | inactive | -10.1% (inactive)
17 | CCCCn1c(O)c(C=NCCN2CCCCC2)c(=O)[nH]c1=O | 430 | 0.6% (inactive) | 17.7% (inactive) | 87.8% | 0.907 | -2.11 | -0.0585 | -4.7% (inactive) | -0.489 (inactive) | 9.8e-06 (inactive) | 0.00621 (inactive) | inactive | 3.56% (inactive)
18 | CCOC(=O)[C@]1(C#N)[C@@H]2C=CC(C(C)=O)=CN2[C@@H](C(N)=O)[C@@H]1c1ccsc1 | 560 | -5.3% (inactive) | -130% (inactive) | 212% | 0.77 | 0.227 | -0.321 | -2.91% (inactive) | -0.358 (inactive) | -1.4e-05 (inactive) | -0.00125 (inactive) | inactive | 13.7% (inactive)
